Source: ChEMBL document CHEMBL1151172, “Further labdane and kaurane diterpenoids and other constituents from Plectranthus fruticosus” (2004)
Values after ≈ are worked out from the molar mass of the structure shown. Active and inactive are the calls of the source. No cut-off for these calls is given here.

Tests used:
Pseudomonas aeruginosa = assay: Antimicrobial activity against Pseudomonas aeruginosa ATCC 27853 by serial broth microdilution method; type: functional, organism-based
How it was run: (§1)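 MIC by NCCLS serial broth microdilution in Mueller-Hinton broth. Compounds dissolved in DMSO and tested at graded concentrations from 250 to 7.8 µg/mL. A solvent blank was included.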

Escherichia coli = assay: Antimicrobial activity against Escherichia coli ATCC 25922 by serial broth microdilution method; type: functional; how it was run: as §1
Candida albicans = assay: Antimicrobial activity against Candida albicans CIP 3153A by serial broth microdilution method; type: functional, organism-based
How it was run: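 Yeast MIC by serial broth microdilution following NCCLS, using YMA medium. Compounds were dissolved in DMSO and tested over graded concentrations from 250 to 7.8 µg/mL, with a solvent blank.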

Staphylococcus aureus = assay: Antimicrobial activity against Staphylococcus aureus ATCC 25923 by serial broth microdilution method; type: functional; how it was run: as §1

**Q.** Which results are given for `C=C1CC[C@@H]2[C@H]([C@H]3[C@H]1CC[C@@]3(O)CO)C2(C)C`?
**A.** Activity (Pseudomonas aeruginosa): inactive; Activity (Escherichia coli): inactive; Activity (Candida albicans): inactive

**Q.** With `C=C1[C@H]2C[C@@]3(CC[C@H]4[C@@](C)(CCC[C@@]4(C)C(=O)O)[C@@H]3C[C@@H]2OC(C)=O)[C@H]1O` as the compound, how does the Activity (Pseudomonas aeruginosa) read?
**A.** inactive

**Q.** And the Activity (Escherichia coli)?
**A.** inactive

**Q.** And the Activity (Candida albicans)?
**A.** inactive

**Q.** What does the source list for `COC(=O)[C@]1(C)CCC[C@@]2(C)[C@@H]3C[C@H](OC(C)=O)[C@@H]4C[C@@]3(CC[C@@H]21)[C@H]1O[C@]14C`?
**A.** Activity (Pseudomonas aeruginosa): inactive; Activity (Escherichia coli): inactive; Activity (Candida albicans): inactive

**Q.** What does the source list for `C=C1[C@H]2C[C@@]3(CC[C@H]4[C@@](C)(CCC[C@@]4(C)C(=O)OC)[C@@H]3C[C@@H]2OC(C)=O)[C@H]1O`?
**A.** Activity (Pseudomonas aeruginosa): inactive; Activity (Escherichia coli): inactive; Activity (Candida albicans): inactive

**Q.** What does the source list for `COC(=O)[C@]1(C)CCC[C@@]2(C)[C@@H]3C[C@H](OC(C)=O)[C@@H]4C[C@]3(C=C4C=O)CC[C@@H]21`?
**A.** Activity (Pseudomonas aeruginosa): inactive; Activity (Escherichia coli): inactive; Activity (Candida albicans): inactive; MIC (Staphylococcus aureus): 62.5 µg/mL (≈ 161 µM)

**Q.** For `C=C1C[C@@]23CC[C@H]4[C@@](C)(CCC[C@@]4(C)C(=O)OC)[C@@H]2C[C@H](O)[C@@H]1C3`, which Activity (Pseudomonas aeruginosa) is on record?
**A.** inactive

**Q.** What about the Activity (Escherichia coli) of the same compound?
**A.** inactive

**Q.** And the Activity (Candida albicans)?
**A.** inactive

**Q.** Which Activity (Pseudomonas aeruginosa) does the source give for `CC1=C[C@]23C[C@H]1CC[C@H]2[C@]1(C)CCC[C@@](C)(C(=O)O)[C@H]1C[C@H]3O` here?
**A.** inactive

**Q.** What about the Activity (Escherichia coli) of the same compound?
**A.** inactive

**Q.** And the Activity (Candida albicans)?
**A.** inactive

**Q.** Which Activity (Pseudomonas aeruginosa) does the source give for `CC(=O)O[C@H]1C[C@@H]2[C@@]3(C=C(C=O)[C@H]1C3)CC[C@H]1[C@@]2(C)CCC[C@@]1(C)C(=O)O` here?
**A.** inactive

**Q.** What about the Activity (Escherichia coli) of the same compound?
**A.** inactive

**Q.** And the Activity (Candida albicans)?
**A.** inactive

**Q.** For `COC(=O)[C@]1(C)CCC[C@@]2(C)[C@@H]3C[C@H](OC(C)=O)[C@@H]4C[C@]3(C=C4C)[C@H](O)C[C@@H]21`, which Activity (Pseudomonas aeruginosa) is on record?
**A.** inactive

**Q.** And the Activity (Escherichia coli)?
**A.** inactive

**Q.** And the Activity (Candida albicans)?
**A.** inactive

**Q.** For `C[C@@]12CCC[C@@](C)(C(=O)O)[C@H]1C[C@@H](O)[C@@]13C[C@@H](CC[C@@H]21)[C@]1(C)O[C@@H]13`, which Activity (Pseudomonas aeruginosa) is on record?
**A.** inactive

**Q.** What about the Activity (Escherichia coli) of the same compound?
**A.** inactive

**Q.** And the Activity (Candida albicans)?
**A.** inactive

**Q.** Which results are given for `C=C1C[C@]23C[C@H]1[C@@H](OC(C)=O)C[C@H]2[C@]1(C)CCC[C@@](C)(C(=O)O)[C@H]1C[C@H]3O`?
**A.** Activity (Pseudomonas aeruginosa): inactive; Activity (Escherichia coli): inactive; Activity (Candida albicans): inactive

**Q.** For `C=C/C(C)=C\C[C@@H]1C(=C)CC[C@@H]2C(C)(C)[C@H](O)[C@@H](O)C[C@@]12C`, which Activity (Pseudomonas aeruginosa) is on record?
**A.** inactive

**Q.** What about the Activity (Escherichia coli) of the same compound?
**A.** inactive

**Q.** What about the Activity (Candida albicans) of the same compound?
**A.** inactive

**Q.** `NC[C@H]1O[C@H](O[C@H]2[C@H](O)[C@@H](O[C@H]3O[C@H](CO)[C@@H](O)[C@H](N)[C@H]3O)[C@H](N)C[C@@H]2N)[C@H](O)[C@@H](O)[C@@H]1O` [KANAMYCIN] was tested. Which MIC (Escherichia coli) did it give?
**A.** < 7.8 µg/mL

**Q.** What about the MIC (Staphylococcus aureus) of the same compound?
**A.** < 7.8 µg/mL
